Values after ≈ are worked out from the molar mass of the structure shown.
How the values were obtained:
Enterococcus faecium [1] = experiment: Antibacterial activity against glycopeptide susceptible Enterococcus faecium 568 strain; format: functional
Outline: (§1)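 MIC by broth microdilution in Mueller Hinton broth following NCCLS procedures. Compounds dissolved in 10% DMSO in water, then diluted in broth; test range 128 to 0.13 µg/mL, final DMSO 1.28% to 0.0013% accordingly. Repeat determinations usually identical and always within 2-fold. Strain 533 is a clinical isolate; strain 602 is a clinical S. haemoliticus isolate.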

[2] = tested on: Staphylococcus epidermidis; experiment: Antibacterial activity against Staphylococcus epidermis 533 strain; format: functional
[3] = tested on: Staphylococcus haemolyticus; experiment: Antibacterial activity against Staphylococcus haemolyticus 602 strain
Staphylococcus aureus [4] = experiment: Antibacterial activity against glycopeptide intermediate resistant Staphylococcus aureus 3797 strain; format: functional
Outline: (§2)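 MIC by broth microdilution in Mueller Hinton broth following NCCLS procedures. Compounds were dissolved in 10% DMSO in water, then diluted in broth. Final DMSO was 1.28% at 128 µg/mL antibiotic down to 0.0013% at 0.13 µg/mL. Repeat determinations were usually identical and always within 2-fold.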

Enterococcus faecalis [5] = experiment: Antibacterial activity against glycopeptide susceptible Enterococcus faecalis 559 strain; format: functional; outline: as §1
Staphylococcus aureus [6] = experiment: Antibacterial activity against glycopeptide intermediate resistant Staphylococcus aureus 3798 strain; format: functional; outline: as §2
Enterococcus faecium [7] = experiment: Antibacterial activity against glycopeptide resistant Enterococcus faecium 569 strain; format: functional; outline: as §2
Enterococcus faecalis [8] = experiment: Antibacterial activity against glycopeptide resistant Enterococcus faecalis 560 strain; format: functional; outline: as §2

| SMILES | MIC (Enterococcus faecium [1]) [µg/mL] | MIC [2] [µg/mL] | MIC [3] [µg/mL] | MIC (Staphylococcus aureus [4]) [µg/mL] | MIC (Enterococcus faecalis [5]) [µg/mL] | MIC (Staphylococcus aureus [6]) [µg/mL] | MIC (Enterococcus faecium [7]) [µg/mL] | MIC (Enterococcus faecalis [8]) [µg/mL] |
| --- | --- | --- | --- | --- | --- | --- | --- | --- |
| NC(=O)C[C@@H]1NC(=O)[C@H](N)[C@H](O)c2ccc(c(Cl)c2)Oc2cc3cc(c2O)Oc2ccc(cc2)[C@@H](O)[C@@H]2NC(=O)[C@H](NC(=O)[C@@H]3NC1=O)c1ccc(O)c(c1)-c1c(O)cc(O)cc1[C@@H](C(=O)O)NC2=O | > 128 | > 128 | > 128 | > 128 | > 128 | > 128 | – | – |
| C[C@@H]1O[C@@H](O[C@H]2[C@H](Oc3c4cc5cc3Oc3ccc(cc3Cl)[C@@H](O)[C@@H](N)C(=O)N[C@@H](CC(N)=O)C(=O)N[C@H]5C(=O)N[C@H]3C(=O)N[C@H](C(=O)N[C@H](C(=O)NCc5ccc(-c6ccc(Cl)cc6)cc5)c5cc(O)cc(O)c5-c5cc3ccc5O)[C@H](O[C@H]3C[C@](C)(N)[C@@H](O)[C@H](C)O3)c3ccc(cc3)O4)O[C@H](CO)[C@@H](O)[C@@H]2O)C[C@](C)(N)[C@H]1O | 4 (≈ 2.45 µM) | 4 (≈ 2.45 µM) | 4 (≈ 2.45 µM) | 8 (≈ 4.91 µM) | 4 (≈ 2.45 µM) | 8 (≈ 4.91 µM) | 2 (≈ 1.23 µM) | 4 (≈ 2.45 µM) |
| CCCCCCCCCCNC(=O)[C@H]1NC(=O)[C@H]2NC(=O)[C@H](NC(=O)[C@H](N)c3cc(Oc4ccc(C[C@@H](N)CO)cc4Cl)c(O)c(c3)Oc3ccc(cc3Cl)[C@H]2O[C@@H]2O[C@@H](CO)[C@@H](O)[C@H](O)[C@@H]2NC(C)=O)c2ccc(O)c(c2)-c2c(O[C@H]3O[C@H](CO)[C@@H](O)[C@@H](O)[C@@H]3O)cc(O)cc21 | 16 (≈ 11.5 µM) | 16 (≈ 11.5 µM) | 32 (≈ 22.9 µM) | 32 (≈ 22.9 µM) | 16 (≈ 11.5 µM) | 16 (≈ 11.5 µM) | 16 (≈ 11.5 µM) | 64 (≈ 45.9 µM) |
| CCCCCCCCCCNC(=O)[C@H]1NC(=O)[C@H]2NC(=O)[C@H](NC(=O)[C@@H]3NC(=O)[C@H](CC(N)=O)NC(=O)[C@H](NC(=O)[C@@H](CC(C)C)NC)[C@H](O)c4ccc(c(Cl)c4)Oc4cc3cc(c4O)Oc3ccc(cc3)[C@H]2O)c2ccc(O)c(c2)-c2c(O)cc(O)cc21 | 4 (≈ 3.2 µM) | 4 (≈ 3.2 µM) | 4 (≈ 3.2 µM) | 4 (≈ 3.2 µM) | 4 (≈ 3.2 µM) | 4 (≈ 3.2 µM) | 4 (≈ 3.2 µM) | 4 (≈ 3.2 µM) |
| CN[C@H](CC(C)C)C(=O)N[C@H]1C(=O)N[C@@H](CC(N)=O)C(=O)N[C@H]2C(=O)N[C@H]3C(=O)N[C@H](C(=O)N[C@H](C(=O)NCc4ccc(-c5ccc(Cl)cc5)cc4)c4cc(O)cc(O)c4-c4cc3ccc4O)[C@H](O[C@H]3C[C@](C)(N)[C@@H](O)[C@H](C)O3)c3ccc(cc3)Oc3cc2cc(c3O[C@@H]2O[C@H](CO)[C@@H](O)[C@H](O)[C@H]2O[C@H]2C[C@](C)(N)[C@@H](O)[C@H](C)O2)Oc2ccc(cc2Cl)[C@H]1O | 1 (≈ 0.569 µM) | 2 (≈ 1.14 µM) | 1 (≈ 0.569 µM) | 4 (≈ 2.28 µM) | 2 (≈ 1.14 µM) | 4 (≈ 2.28 µM) | 4 (≈ 2.28 µM) | 4 (≈ 2.28 µM) |
| CCCCCCCCCCNC(=O)[C@H]1NC(=O)[C@H]2NC(=O)[C@H](NC(=O)[C@@H]3NC(=O)[C@H](CC(N)=O)NC(=O)[C@H](N)[C@H](O)c4ccc(c(Cl)c4)Oc4cc3cc(c4O)Oc3ccc(cc3)[C@H]2O)c2ccc(O)c(c2)-c2c(O)cc(O)cc21 | 64 (≈ 57.1 µM) | 16 (≈ 14.3 µM) | 64 (≈ 57.1 µM) | 32 (≈ 28.5 µM) | 64 (≈ 57.1 µM) | 32 (≈ 28.5 µM) | 64 (≈ 57.1 µM) | > 128 |
| CN[C@H](CC(C)C)C(=O)N[C@H]1C(=O)N[C@@H](CC(N)=O)C(=O)N[C@H]2C(=O)N[C@H]3C(=O)N[C@H](C(=O)N[C@H](C(=O)O)c4cc(O)cc(O)c4-c4cc3ccc4O)[C@H](O)c3ccc(c(Cl)c3)Oc3cc2cc(c3O[C@@H]2O[C@H](CO)[C@@H](O)[C@H](O)[C@H]2O[C@H]2C[C@](C)(N)[C@H](O)[C@H](C)O2)Oc2ccc(cc2Cl)[C@H]1O [VANCOMYCIN] | – | – | – | 16 (≈ 11 µM) | 1 (≈ 0.69 µM) | 8 (≈ 5.52 µM) | > 128 | > 128 |

— ChEMBL document CHEMBL1136741, “Role of the glycopeptide framework in the antibacterial activity of hydrophobic derivatives of glycopeptide antibiotics” (2003)
